Laboratory results taken from ChEMBL document CHEMBL4834420, “Projected Dose Optimization of Amino- and Hydroxypyrrolidine Purine PI3Kδ Immunomodulators” (J Med Chem, 2021).
In brackets after ≈: the same amount, converted by molar mass.

Tests used:
[1] = molecular target: T1, Cytochrome P450 1A2 (Homo sapiens, UniProt P05177); assay: Inhibition of CYP1A2 (unknown origin); format: ADME
T1 sequence (P05177 whole entry): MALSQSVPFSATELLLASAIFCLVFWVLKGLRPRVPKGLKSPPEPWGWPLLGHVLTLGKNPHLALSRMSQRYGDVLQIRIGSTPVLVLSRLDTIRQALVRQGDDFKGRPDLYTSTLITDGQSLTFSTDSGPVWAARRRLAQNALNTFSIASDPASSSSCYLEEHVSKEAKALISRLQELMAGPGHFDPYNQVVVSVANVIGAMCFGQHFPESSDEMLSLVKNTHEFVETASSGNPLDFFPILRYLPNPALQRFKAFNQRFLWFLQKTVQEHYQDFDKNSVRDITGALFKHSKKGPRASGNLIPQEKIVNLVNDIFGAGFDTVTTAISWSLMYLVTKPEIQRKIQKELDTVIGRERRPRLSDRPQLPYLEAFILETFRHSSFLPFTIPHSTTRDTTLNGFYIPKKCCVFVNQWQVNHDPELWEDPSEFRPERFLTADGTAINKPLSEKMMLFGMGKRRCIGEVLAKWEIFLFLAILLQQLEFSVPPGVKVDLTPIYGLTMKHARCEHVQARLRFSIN

[2] = molecular target: T2, Phosphatidylinositol 4,5-bisphosphate 3-kinase catalytic subunit delta isoform (Mus musculus) (UniProt O35904); assay: Inhibition of PI3Kdelta in Foxp3-GFP C57BL/6 mouse assessed as reduction in Treg population at 30 to 100 mg/kg administered upto 7 days; format: organism-based; parameters: scale not given: the % may be the effect or the level left; settings: dose 30-100 mg/kg, time day <=7
T2 sequence (whole entry): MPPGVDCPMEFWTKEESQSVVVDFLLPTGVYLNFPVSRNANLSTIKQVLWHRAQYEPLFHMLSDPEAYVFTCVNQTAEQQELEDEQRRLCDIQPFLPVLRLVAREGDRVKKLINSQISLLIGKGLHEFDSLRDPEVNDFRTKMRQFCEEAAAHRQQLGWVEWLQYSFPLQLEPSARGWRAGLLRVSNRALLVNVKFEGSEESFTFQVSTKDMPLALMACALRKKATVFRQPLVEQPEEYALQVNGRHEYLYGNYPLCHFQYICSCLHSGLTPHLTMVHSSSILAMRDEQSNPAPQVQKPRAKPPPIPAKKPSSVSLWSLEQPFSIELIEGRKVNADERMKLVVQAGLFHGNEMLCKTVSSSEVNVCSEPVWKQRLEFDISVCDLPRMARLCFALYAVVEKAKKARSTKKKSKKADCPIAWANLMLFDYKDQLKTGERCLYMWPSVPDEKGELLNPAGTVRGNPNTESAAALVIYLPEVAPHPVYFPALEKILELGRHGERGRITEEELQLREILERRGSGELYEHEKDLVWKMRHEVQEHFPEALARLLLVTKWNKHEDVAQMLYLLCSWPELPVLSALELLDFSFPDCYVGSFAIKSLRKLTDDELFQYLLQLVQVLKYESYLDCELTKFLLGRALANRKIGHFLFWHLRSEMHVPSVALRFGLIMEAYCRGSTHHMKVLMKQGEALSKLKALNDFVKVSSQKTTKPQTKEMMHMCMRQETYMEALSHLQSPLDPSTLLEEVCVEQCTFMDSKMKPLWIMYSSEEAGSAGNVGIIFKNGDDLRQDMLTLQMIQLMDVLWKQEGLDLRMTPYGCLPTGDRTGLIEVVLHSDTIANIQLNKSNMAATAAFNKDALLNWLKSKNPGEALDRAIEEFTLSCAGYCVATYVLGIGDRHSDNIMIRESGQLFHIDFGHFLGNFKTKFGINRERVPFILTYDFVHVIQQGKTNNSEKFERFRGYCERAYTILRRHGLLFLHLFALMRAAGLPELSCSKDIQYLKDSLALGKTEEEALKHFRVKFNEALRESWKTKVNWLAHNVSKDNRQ
Procedure, shortened: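 C57BL/6 Foxp3-GFP reporter mice were dosed at 30 and 100 mg/kg/day for up to 7 days. Treg population was monitored by bioluminescence imaging 10 min after ip injection of 3 mg luciferin. Radiance was quantified as photons/s/cm²/steradian. Diphtheria toxin served as a positive control.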

[3] = Cmax in C57BL/6 mouse at 100 mg/kg; format: ADME, organism-based; parameters: dose 100 mg/kg; settings: in vivo
[4] = Oral bioavailability in C57BL/6 mouse; format: ADME, organism-based; settings: in vivo
[5] = Unbound volume of distribution in Beagle dog; format: ADME, Canis lupus familiaris; settings: in vivo
[6] = Unbound Trough plasma concentration Brown Norway rat at 10 mg/kg, po; format: ADME, organism-based; settings: in vivo
[7] = Protein binding in human plasma; format: ADME, cell-free; settings: read-out: PPB (converted)
[8] = molecular target: Cytochrome P450 2C19 (Homo sapiens, UniProt P33261); assay: Inhibition of CYP2C19 (unknown origin); format: ADME
[9] = molecular target: Cytochrome P450 2C9 (Homo sapiens, UniProt P11712); assay: Inhibition of CYP2C9 (unknown origin); format: ADME
[10] = molecular target: T3, Cytochrome P450 2B6 (Homo sapiens, UniProt P20813); assay: Inhibition of CYP2B6 (unknown origin); format: ADME
T3 sequence (P20813 whole entry): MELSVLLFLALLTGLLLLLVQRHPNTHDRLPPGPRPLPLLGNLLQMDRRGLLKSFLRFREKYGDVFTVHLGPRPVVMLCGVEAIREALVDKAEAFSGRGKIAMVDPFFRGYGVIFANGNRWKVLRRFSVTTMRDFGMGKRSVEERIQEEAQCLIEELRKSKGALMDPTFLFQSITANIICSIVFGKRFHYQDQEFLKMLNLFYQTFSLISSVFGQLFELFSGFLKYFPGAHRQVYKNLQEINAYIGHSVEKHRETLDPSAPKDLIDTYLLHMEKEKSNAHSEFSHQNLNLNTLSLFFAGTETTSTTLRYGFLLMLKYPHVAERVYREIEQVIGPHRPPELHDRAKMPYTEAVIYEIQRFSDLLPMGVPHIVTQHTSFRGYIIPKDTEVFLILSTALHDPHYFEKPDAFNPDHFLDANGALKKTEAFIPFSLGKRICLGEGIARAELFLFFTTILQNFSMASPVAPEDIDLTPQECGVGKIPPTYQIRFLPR

[11] = Unbound volume of distribution in Wistar Han rat; format: ADME; settings: in vivo
[12] = Apparent permeability in pig LLC-PK1 cells; format: ADME, cell-based, Sus scrofa
[13] = test system: P-gp (MDR1); assay: Efflux ratio of apparent permeability from basolateral to apical side over apical to basolateral side in dog MDCK2 cells expressing MDR1 PGP; format: ADME, cell-based, Canis lupus familiaris, MDCKII-MDR1; settings: MDCK-MDR1
[14] = test system: Rattus norvegicus; assay: Immunomodulatory activity in ovalbumin induced Brown Norway rat allergic rhinitis model assessed as reduction in BAL count at 10 mg/kg, po administered for 2 days and treated with ovalbumin after 1 hr post second dose; format: functional; parameters: scale not given: the % may be the effect or the level left; settings: time 2 day
Procedure, shortened: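 Brown Norway rats were presensitized with ovalbumin, 0.020 mg ip daily for 14 days. They then received compound orally for 2 days (0.3–30 mg/kg range studied). Ovalbumin challenge came 1 h after the second dose. Eosinophil cell count in bronchoalveolar lavage was assessed 48 h later.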

[15] = Volume of distribution in Beagle dog; format: ADME, Canis lupus familiaris; settings: in vivo
[16] = Solubility of the compound at pH 7.4; format: physicochemical; settings: buffer
[17] = Oral bioavailability in Wistar Han rat; format: ADME, organism-based; settings: in vivo

Sequence of Cytochrome P450 2C19 (P33261 whole entry): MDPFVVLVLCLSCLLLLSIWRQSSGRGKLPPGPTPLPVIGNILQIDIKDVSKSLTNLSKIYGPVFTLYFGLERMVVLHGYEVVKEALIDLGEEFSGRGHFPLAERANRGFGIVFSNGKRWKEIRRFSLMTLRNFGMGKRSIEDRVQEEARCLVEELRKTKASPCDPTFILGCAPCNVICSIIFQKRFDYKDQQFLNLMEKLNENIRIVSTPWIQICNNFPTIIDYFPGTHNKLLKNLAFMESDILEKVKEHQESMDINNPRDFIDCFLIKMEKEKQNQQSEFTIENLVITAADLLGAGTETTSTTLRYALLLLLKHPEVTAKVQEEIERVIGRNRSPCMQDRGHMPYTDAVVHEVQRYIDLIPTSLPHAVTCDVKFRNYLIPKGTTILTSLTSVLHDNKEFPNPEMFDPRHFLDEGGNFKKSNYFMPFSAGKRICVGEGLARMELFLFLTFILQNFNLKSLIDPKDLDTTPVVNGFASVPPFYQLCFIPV
Sequence of Cytochrome P450 2C9 (P11712 whole entry): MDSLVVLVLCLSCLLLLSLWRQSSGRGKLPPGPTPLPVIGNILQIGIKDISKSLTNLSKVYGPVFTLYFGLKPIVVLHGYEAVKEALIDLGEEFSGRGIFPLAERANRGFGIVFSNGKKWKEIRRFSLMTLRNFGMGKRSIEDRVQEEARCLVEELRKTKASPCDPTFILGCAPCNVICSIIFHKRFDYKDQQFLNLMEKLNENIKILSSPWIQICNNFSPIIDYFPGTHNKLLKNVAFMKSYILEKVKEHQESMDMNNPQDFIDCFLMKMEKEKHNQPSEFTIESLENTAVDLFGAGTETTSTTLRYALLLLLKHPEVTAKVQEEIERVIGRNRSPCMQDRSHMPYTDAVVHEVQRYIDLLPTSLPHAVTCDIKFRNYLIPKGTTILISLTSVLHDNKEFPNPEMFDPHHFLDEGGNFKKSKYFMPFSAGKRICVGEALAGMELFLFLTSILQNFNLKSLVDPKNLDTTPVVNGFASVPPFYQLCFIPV

- IC50 [1]: > 50 µM
- Activity [2]: 70%
- Cmax [3]: 33 µM
- bioavailability [4]: 77%
- Vdu [5]: 1.8 L/kg
- fCmin [6]: 8 nM
- fraction unbound [7]: 0.7
- IC50 [8]: > 50 µM
- IC50 [9]: > 50 µM
- IC50 [10]: > 50 µM
- Vdu [11]: 6.3 L/kg
- Papp [12]: 22 ×10⁻⁶ cm/s
- efflux ratio [13]: 16
- Vd [15]: 1.5 L/kg
- solubility [16]: 15 mg/mL (≈ 38.2 mM)
- bioavailability [17]: 55%
SMILES: CCn1c(-c2cnc(C)nc2)nc2c(N[C@H]3CCN(C(=O)C4CC4)C3)ncnc21
- Activity [14]: 50%
